Experiments:
Assay type in all cases: functional
[1] = tested on: Mycobacterium tuberculosis; experiment: Selectivity ratio of MIC for Mycobacterium tuberculosis H37Rv harboring ATP synthase subunit-c D28N mutant supplemented with 8 fold MIC of 3-(4-Morpholinophenyl)-4-((pyridin-2-ylmethyl)amino)cyclobut-3-ene-1,2-dione to MIC for Mycobacterium tuberculosis H37Rv
[2] = tested on: Mycobacterium tuberculosis; experiment: Antimycobacterial activity against Mycobacterium tuberculosis H37Rv harboring ATP synthase subunit a K179N mutant supplemented with 8 fold MIC of 3-(4-Morpholinophenyl)-4-((pyridin-2-ylmethyl)amino)cyclobut-3-ene-1,2-dione
Procedure, shortened: (§1)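 Spontaneous resistant mutants were selected by plating M. tuberculosis on 7H10 agar containing the squaramide at 4- or 8-fold its MIC. MIC was then determined for the mutants, with MIC taken as the concentration giving 80% growth inhibition.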

[3] = tested on: Mycobacterium tuberculosis; experiment: Selectivity ratio of MIC for Mycobacterium tuberculosis H37Rv harboring ATP synthase subunit a K179N mutant supplemented with 8 fold MIC of 3-(4-Morpholinophenyl)-4-((pyridin-2-ylmethyl)amino)cyclobut-3-ene-1,2-dione to MIC for Mycobacterium tuberculosis H37Rv
[4] = tested on: Mycobacterium tuberculosis; experiment: Selectivity ratio of MIC for Mycobacterium tuberculosis H37Rv harboring ATP synthase subunit-c D28N mutant supplemented with 4 fold MIC of 3-(4-Morpholinophenyl)-4-((pyridin-2-ylmethyl)amino)cyclobut-3-ene-1,2-dione to MIC for Mycobacterium tuberculosis H37Rv
[5] = tested on: Mycobacterium tuberculosis; experiment: Antimycobacterial activity against Mycobacterium tuberculosis H37Rv harboring ATP synthase subunit-c D28N mutant supplemented with 8 fold MIC of 3-(4-Morpholinophenyl)-4-((pyridin-2-ylmethyl)amino)cyclobut-3-ene-1,2-dione; procedure, shortened: as §1
[6] = tested on: Mycobacterium tuberculosis; experiment: Antimycobacterial activity against Mycobacterium tuberculosis H37Rv harboring ATP synthase subunit-c D28N mutant supplemented with 4 fold MIC of 3-(4-Morpholinophenyl)-4-((pyridin-2-ylmethyl)amino)cyclobut-3-ene-1,2-dione; procedure, shortened: as §1
[7] = tested on: Mycobacterium tuberculosis; experiment: Antimycobacterial activity against Mycobacterium tuberculosis H37Rv harboring ATP synthase subunit-a K179N mutant supplemented with 4 fold MIC of 3-(4-Morpholinophenyl)-4-((pyridin-2-ylmethyl)amino)cyclobut-3-ene-1,2-dione; procedure, shortened: as §1
[8] = tested on: Mycobacterium tuberculosis; experiment: Selectivity ratio of MIC for Mycobacterium tuberculosis H37Rv harboring ATP synthase subunit-a K179N mutant supplemented with 4 fold MIC of 3-(4-Morpholinophenyl)-4-((pyridin-2-ylmethyl)amino)cyclobut-3-ene-1,2-dione to MIC for Mycobacterium tuberculosis H37Rv

SMILES: O=c1c(NCc2cnccn2)c(-c2ccc(N3CCOCC3)cc2)c1=O
- Selectivity ratio [1]: >8
- MIC=>80 [2]: >100 µM
- Selectivity ratio [3]: >8
- Selectivity ratio [4]: >8
- MIC=>80 [5]: >100 µM
- MIC=>80 [6]: >100 µM
- MIC=>80 [7]: >100 µM
- Selectivity ratio [8]: >8

SMILES: O=c1c(NCc2ccccn2)c(-c2ccc(C(F)(F)F)cc2)c1=O
- Selectivity ratio [1]: >8
- MIC=>80 [2]: >=100 uM
- Selectivity ratio [3]: >8
- Selectivity ratio [4]: >8
- MIC=>80 [5]: 100 µM
- MIC=>80 [6]: >100 µM
- MIC=>80 [7]: >100 µM
- Selectivity ratio [8]: >8

SMILES: O=c1c(NCc2ccccn2)c(-c2ccc(N3CCOCC3)cc2)c1=O
- Selectivity ratio [1]: >8
- MIC=>80 [2]: >100 µM
- Selectivity ratio [3]: >8
- Selectivity ratio [4]: >8
- MIC=>80 [5]: 100 µM
- MIC=>80 [6]: >100 µM
- MIC=>80 [7]: >100 µM
- Selectivity ratio [8]: >8

SMILES: NNC(=O)c1ccncc1 [ISONIAZID]
- Selectivity ratio [1]: <=4
- MIC=>80 [2]: 0.02 to 0.03 µM
- Selectivity ratio [3]: <=4
- Selectivity ratio [4]: <=4
- MIC=>80 [5]: 0.03 µM
- MIC=>80 [6]: 0.02 µM
- MIC=>80 [7]: 0.03 µM
- Selectivity ratio [8]: <=4

SMILES: CO[C@H]1/C=C/O[C@@]2(C)Oc3c(C)c(O)c4c(O)c(c(/C=N/N5CCN(C)CC5)c(O)c4c3C2=O)NC(=O)/C(C)=C\C=C\[C@H](C)[C@H](O)[C@@H](C)[C@@H](O)[C@@H](C)[C@H](OC(C)=O)[C@@H]1C [RIFAMPIN]
- Selectivity ratio [1]: <=4
- MIC=>80 [2]: 0.004 to 0.008 µM
- Selectivity ratio [3]: <=4
- Selectivity ratio [4]: <=4
- MIC=>80 [5]: 0.016 µM
- MIC=>80 [6]: 0.008 µM
- MIC=>80 [7]: 0.008 µM
- Selectivity ratio [8]: <=4

From ChEMBL document CHEMBL4052589, “Discovery of Imidazo[1,2-a]pyridine Ethers and Squaramides as Selective and Potent Inhibitors of Mycobacterial Adenosine Triphosphate (ATP) Synthesis” (J Med Chem, 2017)
